# Test results from ChEMBL document CHEMBL2396611, “Synthesis and mechanism of hypoglycemic activity of benzothiazole derivatives” (J Med Chem, 2013).
# Calls of active or inactive are those of the source. No cut-off for these calls is given here.
# How the values were obtained:
# L6 [1] = assay: Activation of AMPKalpha in rat L6 cells assessed as phosphorylation at Thr172 at 150 uM after 4 hrs by Western blot analysis; type: cell-based
# Outline: (§1)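 L6 myotubes treated 4 h with increasing compound concentrations (5 to 150 μM) or DMSO. Whole-cell lysates immunoblotted for pThr172-AMPKα, AMPKα and α-tubulin; phosphorylation expressed relative to DMSO-treated control.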
# L6 [2] = assay: Increase of myc-tagged GLUT1 translocation in rat L6 cell plasma membrane at 25 uM after 30 mins to 5 hrs by colorimetric analysis; type: functional, cell-based
# Outline: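 L6 lines stably carrying GLUT4myc or GLUT1myc, treated 5 h with test agent or DMSO; insulin given for 30 min. Live myotubes incubated with rabbit anti-c-Myc (1:200), washed, fixed in 3% formaldehyde, then HRP anti-rabbit IgG (1:2000). Developed with OPD and read at 492 nm to give relative surface transporter abundance.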
# Mus musculus [3] = assay: Antidiabetic activity in overnight fast KKAy mouse assessed as total body glucose clearance at 30 to 75 mg/kg, sc bid for 2 days; type: functional; conditions: dose mg/kg 30-75; route subcutaneous
# L6 [4] = assay: Effect on total GLUT1 expression in rat L6 cell lysate at 25 uM after 30 mins to 5 hrs by Western blot analysis; type: functional, cell-based
# Outline: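 Fully differentiated L6 myotubes, preconditioned in αMEM with 23.0 mM D-glucose; insulin exposure 30 min, test exposure 5 h. Whole-cell lysates made in Tris-HCl pH 7.5 buffer with phosphatase and protease inhibitors, 40 min at 4 °C. Protein measured by Bradford, 5-60 µg per lane. Western blot probed with rabbit polyclonal anti-GLUT1 or anti-GLUT4.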
# Mus musculus [5] = assay: Toxicity in overnight fast KKAy mouse assessed as reduction of daily food intake at 30 to 75 mg/kg, sc bid for 2 days; type: organism-based; parameters: dose 30-75 mg/kg, route subcutaneous; conditions: in vivo, 48 h
# Outline: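 Hyperglycemic KKAy mice given 30 or 75 mg/kg s.c. twice daily as a suspension in sesame oil; controls received oil (150 µl). Daily food intake recorded over the 2-day treatment; n=10 per group, mean ± SEM.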
# Cytochrome P450 3A4 = Cytochrome P450 3A4 (Homo sapiens, UniProt P08684); assay: Inhibition of CYP3A4 (unknown origin) by luminescent based assay; type: ADME
# [6] = molecular target: 5'-AMP-activated protein kinase catalytic subunit alpha-2 (Rattus norvegicus) (UniProt Q09137); assay: Activation of AMPK in rat L6 cells assessed as AS-160 phosphorylation at Thr642 after 30 mins by Western blot analysis relative to control
# [7] = molecular target: 5'-AMP-activated protein kinase catalytic subunit alpha-2 (Rattus norvegicus) (UniProt Q09137); assay: Activation of AMPK in rat L6 cells assessed as increase of [3H]dGlc uptake at 25 uM after 5 hrs relative to control; type: cell-based
# Outline: (§2)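 Fully differentiated L6 myotubes preincubated 24 h in αMEM with 2% FCS and 23.0 mmol/L D-glucose, then 4 h serum-free with 0.5% BSA. Compound or DMSO vehicle given for the indicated times or concentrations. Uptake read after 5 min at room temperature in PBS pH 7.4 with 0.1 mmol/L dGlc and 1.3 μCi/mL [3H]dGlc, by scintillation of SDS lysates. Zero-time basal rate set as 100%; n=6.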
# [8] = molecular target: 5'-AMP-activated protein kinase catalytic subunit alpha-2 (Rattus norvegicus) (UniProt Q09137); assay: Activation of AMPK in rat L6 cells assessed as AS-160 phosphorylation at Thr642 at 250 mM after 40 mins by Western blot analysis relative to control; type: cell-based
# Outline: (§3)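 Fully differentiated L6 myotubes, preincubated 3 h with or without 5 μM Compound C. Test agents: compound at 25 μM for 3 h, sorbitol 250 mM for 40 min, AICAR 4 mM for 30 min. Whole-cell lysates probed by Western blot for pSer79-ACC, ACC, pThr642-AS-160, AS-160 and α-tubulin; band densities summarized, n=3, vs respective controls.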
# Cytochrome P450 2C19 = Cytochrome P450 2C19 (Homo sapiens, UniProt P33261); assay: Inhibition of CYP2C19 (unknown origin) by luminescent based assay; type: ADME
# Mus musculus [9] = assay: Antidiabetic activity in KKAy mouse assessed as reduction of blood glucose level at 30 to 75 mg/kg, sc bid for 4 days measured on day 1 relative to control; type: functional; parameters: scale not given: the % may be the effect or the level left; conditions: dose mg/kg 30-75; route subcutaneous
# Outline: (§4)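 Hyperglycemic KKAy mice injected s.c. twice daily for 4 days with compound at 30 or 75 mg/kg suspended in sesame oil; controls received sesame oil (150 µl). Blood glucose measured at the indicated times, with day-zero levels taken as 100%. n=10 per group, mean ± SEM, compared with oil-treated group.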
# L6 [10] = assay: Activation of AMPKalpha in rat L6 cells assessed as phosphorylation at Thr172 at 10 uM after 4 hrs by Western blot analysis relative to control; type: cell-based; outline: as §1
# Mus musculus [11] = assay: Antidiabetic activity in KKAy mouse assessed as reduction of blood glucose level at 30 to 75 mg/kg, sc bid for 4 days measured on day 3 relative to control; type: functional; parameters: scale not given: the % may be the effect or the level left; conditions: dose mg/kg 30-75; route subcutaneous; outline: as §4
# Mus musculus [12] = assay: Antidiabetic activity in KKAy mouse assessed as reduction of blood glucose level at 30 to 75 mg/kg, sc bid for 4 days measured on day 2 relative to control; type: functional; parameters: scale not given: the % may be the effect or the level left; conditions: dose mg/kg 30-75; route subcutaneous; outline: as §4
# [13] = molecular target: 5'-AMP-activated protein kinase catalytic subunit alpha-2 (Rattus norvegicus) (UniProt Q09137); assay: Activation of AMPK in rat L6 cells assessed as increase of [3H]dGlc uptake at 25 uM up to 24 hrs; type: cell-based; outline: as §2
# Cytochrome P450 1A2 = molecular target: T1, Cytochrome P450 1A2 (Homo sapiens, UniProt P05177); assay: Inhibition of CYP1A2 (unknown origin) by luminescent based assay; type: ADME
# T1 sequence (P05177 whole entry): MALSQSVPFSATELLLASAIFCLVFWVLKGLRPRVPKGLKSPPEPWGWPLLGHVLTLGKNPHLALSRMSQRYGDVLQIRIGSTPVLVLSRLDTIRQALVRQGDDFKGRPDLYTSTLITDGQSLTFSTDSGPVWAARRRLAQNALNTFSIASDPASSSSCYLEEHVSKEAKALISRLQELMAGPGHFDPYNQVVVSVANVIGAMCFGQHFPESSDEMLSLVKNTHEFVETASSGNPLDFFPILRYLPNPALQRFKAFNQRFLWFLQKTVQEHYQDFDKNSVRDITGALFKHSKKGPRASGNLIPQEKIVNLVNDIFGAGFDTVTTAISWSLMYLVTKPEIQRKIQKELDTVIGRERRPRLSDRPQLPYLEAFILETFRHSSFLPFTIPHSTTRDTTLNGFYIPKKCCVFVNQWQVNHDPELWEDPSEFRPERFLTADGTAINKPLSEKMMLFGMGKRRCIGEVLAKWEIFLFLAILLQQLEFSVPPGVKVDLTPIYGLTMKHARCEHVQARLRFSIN
# [14] = molecular target: 5'-AMP-activated protein kinase catalytic subunit alpha-2 (Rattus norvegicus) (UniProt Q09137); assay: Activation of AMPK in rat L6 cells assessed as ACC phosphorylation at Ser79 at 25 uM after 3 hrs by Western blot analysis relative to control; type: cell-based; outline: as §3
# L6 [15] = assay: Cytotoxicity against rat L6 cells assessed as cell viability at 25 to 200 uM after 24 hrs by MTT assay; type: cell-based; conditions: l6, 24 h
# Chain of 5'-AMP-activated protein kinase catalytic subunit alpha-2 (Rattus norvegicus) (Q09137 whole entry): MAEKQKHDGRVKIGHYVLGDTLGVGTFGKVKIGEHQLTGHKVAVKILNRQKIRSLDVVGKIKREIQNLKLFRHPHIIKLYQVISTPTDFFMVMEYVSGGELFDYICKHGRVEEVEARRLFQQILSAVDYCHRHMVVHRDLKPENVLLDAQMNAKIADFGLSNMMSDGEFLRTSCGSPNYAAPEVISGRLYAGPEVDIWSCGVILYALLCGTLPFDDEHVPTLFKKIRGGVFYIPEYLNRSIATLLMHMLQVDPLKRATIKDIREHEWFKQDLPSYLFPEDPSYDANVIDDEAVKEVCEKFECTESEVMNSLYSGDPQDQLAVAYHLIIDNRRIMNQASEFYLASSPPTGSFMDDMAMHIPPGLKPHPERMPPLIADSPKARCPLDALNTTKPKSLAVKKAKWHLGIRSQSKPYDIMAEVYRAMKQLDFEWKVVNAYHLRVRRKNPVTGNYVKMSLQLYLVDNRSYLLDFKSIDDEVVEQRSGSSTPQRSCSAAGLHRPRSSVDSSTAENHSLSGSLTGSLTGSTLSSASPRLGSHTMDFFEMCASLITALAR
# Chain of Cytochrome P450 2C19 (P33261 whole entry): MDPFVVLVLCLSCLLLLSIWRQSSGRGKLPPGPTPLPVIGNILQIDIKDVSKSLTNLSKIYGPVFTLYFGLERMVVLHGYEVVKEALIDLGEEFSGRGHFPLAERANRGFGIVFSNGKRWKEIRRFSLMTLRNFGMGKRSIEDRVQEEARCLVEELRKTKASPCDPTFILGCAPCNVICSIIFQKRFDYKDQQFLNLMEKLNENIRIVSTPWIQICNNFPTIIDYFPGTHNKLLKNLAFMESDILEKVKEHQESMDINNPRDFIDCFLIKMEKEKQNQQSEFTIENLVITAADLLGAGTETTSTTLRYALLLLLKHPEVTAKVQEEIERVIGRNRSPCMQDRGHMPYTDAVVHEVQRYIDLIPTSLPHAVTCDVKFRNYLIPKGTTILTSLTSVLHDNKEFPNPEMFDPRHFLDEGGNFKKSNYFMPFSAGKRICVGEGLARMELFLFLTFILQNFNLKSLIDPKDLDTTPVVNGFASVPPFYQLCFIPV
# Chain of Cytochrome P450 3A4 (P08684 whole entry): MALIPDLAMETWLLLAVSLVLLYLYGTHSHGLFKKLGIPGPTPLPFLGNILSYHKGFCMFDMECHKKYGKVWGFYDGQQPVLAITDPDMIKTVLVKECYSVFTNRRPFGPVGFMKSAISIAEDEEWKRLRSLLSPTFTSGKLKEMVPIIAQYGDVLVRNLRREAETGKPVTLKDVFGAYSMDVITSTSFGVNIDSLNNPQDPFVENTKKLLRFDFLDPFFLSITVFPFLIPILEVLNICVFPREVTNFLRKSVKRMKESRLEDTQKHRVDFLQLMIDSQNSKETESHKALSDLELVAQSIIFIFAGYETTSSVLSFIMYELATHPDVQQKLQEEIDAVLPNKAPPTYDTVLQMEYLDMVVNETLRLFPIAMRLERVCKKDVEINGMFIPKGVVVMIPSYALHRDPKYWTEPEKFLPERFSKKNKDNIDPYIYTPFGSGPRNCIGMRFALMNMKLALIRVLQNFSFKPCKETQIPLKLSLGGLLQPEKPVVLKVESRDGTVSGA
compound,measurement,setting,value
CCOc1ccc2nc(SCc3nc4ccccc4s3)sc2c1,fold change (FC),L6 [1],7.6
same,Activity,L6 [2],inactive
same,Activity,Mus musculus [3],40%
same,Activity,L6 [4],inactive
same,Activity,Mus musculus [5],Non-toxic
same,inhibition (INH),Cytochrome P450 3A4,77.1%
same,fold change (FC),[6],1.62
same,Activity,[7],Active
same,fold change (FC),[8],1.55
same,inhibition (INH),Cytochrome P450 2C19,Not Active
same,Activity,Mus musculus [9],30%
same,fold change (FC),L6 [10],4.7
same,Activity,Mus musculus [11],50%
same,Activity,Mus musculus [12],45%
same,Activity,[13],Active
same,inhibition (INH),Cytochrome P450 1A2,Not Active
same,fold change (FC),[14],1.75
same,Activity,L6 [15],Non-toxic
